96 molecules from ChEMBL document CHEMBL4513216, “Probing the Open Global Health Chemical Diversity Library for Multistage-Active Starting Points for Next-Generation Antimalarials” (ACS Infect Dis, 2020) can be followed below.

The structures appear in SMILES notation.

The data set can be described thus: Toxicity liver stage against HepG2, at 10uM. In kind it is cell-based. The arrangement: test concentration 10 uM, cell line HepG2-A16-CD81EGFP. Conditions: human, HepG2-A16-CD81EGFP cells; read-out: INHIBITION
A digest of the protocol: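 Uninfected HepG2-A16-CD81EGFP cells, 3 × 10^3 per well, 1536-well, plated on prespotted compound at 10 μM final, parasite-free screening media added to match infected plates; puromycin 10 μM positive, DMSO 0.5% negative; run in parallel with 48 h PbLuc assay at 37 °C, 5% CO2; viability by CellTiter-Glo luminescence, normalized to controls.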
On to `CC(C)NC(=O)c1sccc1N(C)S(=O)(=O)c1ccc(Cl)cc1`, for which the cytotoxicity at 10 µM is 9.22%.

`Cn1c(Cn2ncc(N3CCCCC3)cc2=O)nc2ccccc21`: the cytotoxicity at 10 µM was determined as 6.01%.

On to `OC12CCC(CC1)N(Cc1ccc(F)cc1)C2CN1CCOCC1` (stereo unspecified), for which the cytotoxicity at 10 µM came out at 5.29%.

On to `Cc1ccc(C(=O)NC2CCN(Cc3noc(C(C)C)n3)CC2)s1`, for which the cytotoxicity at 10 µM was -10.7%.

For `O=C(O)c1c[nH]c2cc(NS(=O)(=O)c3cc(F)ccc3Cl)ccc12`, the cytotoxicity at 10 µM is -1.43%.

As for `O=C(N1CCCC1)N1CCO[C@H]2[C@@H](OCc3cccnc3)CC[C@@H]21`, the cytotoxicity at 10 µM was -1.6%.

With `COc1cccc2ccc(CN3CCN(c4ncccn4)CC3)nc12`, the cytotoxicity at 10 µM is -2.13%.

With `CCO[C@@H]1CO[C@@]2(CCCN(C(=O)c3ccc(OC)c(F)c3)C2)C1`, the cytotoxicity at 10 µM came out at 3.02%.

As to `O=C(NCCCN1CCOCC1)C(OC1CCCC1)c1ccccc1` (stereo unspecified), the cytotoxicity at 10 µM is -5.95%.

Take `CC(C)N1CCC(c2nc3ccc(-c4ccnn4C)cn3n2)CC1`: the cytotoxicity at 10 µM stood at 14.9%.

On to `O=C(Nc1cnc2n1CCCC2)c1cccc(-n2cnnc2)c1`, for which the cytotoxicity at 10 µM was -4.34%.

On to `O=C(NC[C@H]1OC[C@@H](NC2CCOCC2)[C@@H]1O)C1CCCC1`, for which the cytotoxicity at 10 µM was -1%.

As for `O=C(c1cccnc1)N1CCC2(CC1)CCN(c1ccsc1)C2=O`, the cytotoxicity at 10 µM came out at 6.84%.

Consider `COc1cccc(N2CC3(CCN(c4cnccn4)C3)CC2=O)c1` (stereo unspecified), for which the cytotoxicity at 10 µM was 0.0227%.

With `Cc1n[nH]/c(=N\C(=O)c2c3c(nc4onc(C)c24)CCC3)s1`, the cytotoxicity at 10 µM was -1.88%.

`Fc1cccc(Nc2nc(N3CCCC3)nc3c2CNCC3)c1`: the cytotoxicity at 10 µM was -18%.

Regarding `COC(=O)N1CCC2(CC1)N=C(CCC(C)C)NC2=O`, the cytotoxicity at 10 µM was -2.77%.

For `CC(NCC1CCN(CCO)CC1)c1cccnc1` (stereo unspecified), the cytotoxicity at 10 µM was -5.6%.

For the molecule `Cc1ccc(C(=O)N2C[C@@H]3CN(c4ncccn4)C[C@@H]3C2)cn1`, the cytotoxicity at 10 µM was determined as 6.86%.

For the molecule `COc1ccc(CN(C)Cc2c(C)noc2C)c(Cl)c1OC`, the cytotoxicity at 10 µM is -1.22%.

Turning to `Cc1cc(-c2ccc(=O)n(C3CCN(C(=O)C4CC4)CC3)n2)c(C)o1`, the cytotoxicity at 10 µM stood at 4.79%.

As for `O=C(O)c1cnc2c(Br)cccc2c1O`, the cytotoxicity at 10 µM amounted to 15.5%.

As for `O=c1[nH]c(C2CCOC2)nc2cc(F)c(F)cc12` (stereo unspecified), the cytotoxicity at 10 µM was 9.66%.

On to `O=S(=O)(C1CC1)N1CCC2(COCc3cnc(N4CCOCC4)nc32)C1` (stereo unspecified), for which the cytotoxicity at 10 µM was -5.44%.

As to `Cc1cc(CC(C)Nc2ncc(C)c(N(C)C)n2)[nH]n1` (stereo unspecified), the cytotoxicity at 10 µM is -7.85%.

For the molecule `COCc1cncc2c1CCN(C(=O)c1ccsc1)C2`, the cytotoxicity at 10 µM is 2.43%.

Consider `Fc1cnc(N2CCO[C@H]3CN(CC4CCCC4)C[C@H]32)nc1`, for which the cytotoxicity at 10 µM was -9.39%.

Regarding `CCn1nc2c(cc1=O)CN(c1ncnc3sccc13)CC2`, the cytotoxicity at 10 µM is 47.5%.

Regarding `NC(=O)CN(CC(N)=O)Cc1cccc(Oc2ccccc2)c1`, the cytotoxicity at 10 µM was -5.05%.

With `CCS(=O)(=O)c1ccc(N2CCC(NC(=O)CC3CCCC3)CC2)cc1`, the cytotoxicity at 10 µM came to 22.7%.

In the case of `CC(=O)c1c(C)cc(C)c(CS(=O)(=O)c2nccn2C)c1C`, the cytotoxicity at 10 µM is -4.28%.

Take `O=C(c1cccnc1)N1CCCC2(CCN(c3ccsc3)C2=O)C1` (stereo unspecified): the cytotoxicity at 10 µM is -1.29%.

Consider `O=C(c1cccnc1SC/C=C/c1ccccc1)N1CCOCC(O)C1` (stereo unspecified), for which the cytotoxicity at 10 µM is -2.42%.

On to `Cc1c[nH]nc1C1CN(c2cnccn2)CCO1` (stereo unspecified), for which the cytotoxicity at 10 µM was found to be 4.34%.

In the case of `Cc1cc(NC(=O)Cc2ccccc2O)c[nH]c1=O`, the cytotoxicity at 10 µM is -2.38%.

In the case of `O=C(c1cc(Cl)cc(Cl)c1)N1CCN(c2nccs2)CC1`, the cytotoxicity at 10 µM was -5.69%.

Turning to `CS(=O)(=O)N1CCCC1c1cccc(Cc2ccccc2F)n1` (stereo unspecified), the cytotoxicity at 10 µM is -13.2%.

For `O=C(CC1CCCC1)NCCS(=O)(=O)N1CCN(c2ncccn2)CC1`, the cytotoxicity at 10 µM was -1%.

As for `CCc1nccn1CC(=O)N1C[C@@H]2CC[C@H]1CN(C(=O)N(C)C)C2`, the cytotoxicity at 10 µM is -4.67%.

`O=C1CCC2(CCCN(C(=O)c3ccoc3)C2)CN1CCc1c[nH]cn1` (stereo unspecified): the cytotoxicity at 10 µM came out at 4.54%.

Take `O=S1(=O)NC2(CCCN(Cc3ccc(F)cc3)C2)COc2ccccc21` (stereo unspecified): the cytotoxicity at 10 µM came to 7.63%.

`CNC(=O)C1CCC2(CCN(c3ncc(C)cn3)CC2)CO1` (stereo unspecified): the cytotoxicity at 10 µM was -4.66%.

`Cc1cc(-n2cccn2)ccc1CN1CCC(O)(CN2CCCCC2)C1` (stereo unspecified): the cytotoxicity at 10 µM came out at 6.2%.

As to `O=C(NCc1ccc(F)cc1)N1CCC(C2OCCO2)CC1`, the cytotoxicity at 10 µM is -2.39%.

Regarding `CCCC(=O)N(C)Cc1cccc(OC(C)C)c1`, the cytotoxicity at 10 µM is -4.24%.

Turning to `O=C(CCc1nccs1)N1CCCC(n2ccnc2)C1` (stereo unspecified), the cytotoxicity at 10 µM is -16%.

As to `CCOC(=O)C1CC2(CCCCC2)N2CCC(=O)N12` (stereo unspecified), the cytotoxicity at 10 µM amounted to 2.63%.

For the molecule `C[C@H]1C[C@@H]2CCN(Cc3ccccn3)C[C@H]2O1`, the cytotoxicity at 10 µM was determined as 5.66%.

As for `COCCN1CCCC2(CCN(c3ncnc(C)c3C)C2)C1=O` (stereo unspecified), the cytotoxicity at 10 µM was found to be 33.4%.

In the case of `CCC(CN1CCOCC1)n1cncc1-c1ccc2c(c1)CCN2CC` (stereo unspecified), the cytotoxicity at 10 µM turned out to be 14.9%.

As to `Fc1ccccc1CN1CCCC2(CCN(c3ncccn3)C2)C1` (stereo unspecified), the cytotoxicity at 10 µM was -104%.

For `CCn1ccc(-c2cc(C(=O)O)n3nc(C(F)(F)F)c(Br)c3n2)n1`, the cytotoxicity at 10 µM is -1.47%.

Consider `O=C(Cn1ccc(C(=O)O)n1)Nc1c(Cl)cccc1Cl`, for which the cytotoxicity at 10 µM was determined as 7.07%.

For `COc1ccccc1CN1C(=O)O[C@@H]2CN(c3nc(C)cnc3C)C[C@@H]21`, the cytotoxicity at 10 µM stood at 1.06%.

As for `O=C(NCCNc1ncccn1)c1ccc(-c2ccco2)[nH]c1=O`, the cytotoxicity at 10 µM is -3.29%.

As to `Cc1noc(C)c1Cc1nc(C2CC2)no1`, the cytotoxicity at 10 µM was found to be 5.42%.

For `Cc1nnsc1CN(C)C(=O)CCn1cnc2ccccc21`, the cytotoxicity at 10 µM is 14.7%.

In the case of `Cc1ccccc1CCC1CCCN(Cc2c(C)[nH]c(=O)[nH]c2=O)C1` (stereo unspecified), the cytotoxicity at 10 µM worked out at 5%.

Take `Cc1n[nH]c(C)c1CCNC(=O)C1CCCN(Cc2ccco2)C1` (stereo unspecified): the cytotoxicity at 10 µM was -6.23%.

In the case of `CCNC(=O)c1ccc(NC2CCOC3(CCCC3)C2)nn1` (stereo unspecified), the cytotoxicity at 10 µM is -5%.

`Cc1noc(CN2CCN(C(=O)c3ccccn3)CC2)n1`: the cytotoxicity at 10 µM worked out at 1.35%.

Regarding `CS(=O)(=O)c1ccc(C(=O)N2CCCC(n3cccn3)C2)cc1` (stereo unspecified), the cytotoxicity at 10 µM was -6.98%.

Regarding `Cc1cnn(CC2CCN(CC(O)c3ccc(F)cc3)CC2)c1` (stereo unspecified), the cytotoxicity at 10 µM is -0.237%.

Take `COCCCNc1cc(C)nn2cnnc12`: the cytotoxicity at 10 µM is 6%.

Consider `Cn1cc(C2=CCN(CCCOc3ccc(C(N)=O)cc3)CC2)cn1`, for which the cytotoxicity at 10 µM came to 6.39%.

In the case of `COC(=O)CCNC(=O)c1nc(NS(=O)(=O)c2ccccc2)sc1C`, the cytotoxicity at 10 µM was 8.23%.

Consider `OCC1CCCN1c1cc(NCCNc2ccccn2)ncn1` (stereo unspecified), for which the cytotoxicity at 10 µM was -20.1%.

As for `CCN(CC)c1ccc(C(=O)NCc2cccnc2-n2cncn2)cn1`, the cytotoxicity at 10 µM was 11.7%.

For `CCN(CCO)C(=O)C1CCC(=O)N(Cc2cccc(OC)c2)C1` (stereo unspecified), the cytotoxicity at 10 µM is -9.49%.

For `O=C(Nc1cccc(C(F)(F)F)c1)N1CCN(CCn2ccnc2)CC1`, the cytotoxicity at 10 µM was -25.3%.

Take `Cc1c(C(=O)N2C[C@@H](CN(C)CCO)[C@@H](CO)C2)sc2ccccc12`: the cytotoxicity at 10 µM is -11%.

For the molecule `COc1ccc(C(C(=O)O)N2CCN(C3CCCCC3)CC2)cc1OC` (stereo unspecified), the cytotoxicity at 10 µM was -4.89%.

Regarding `Cc1nc(NS(=O)(=O)c2cc(Br)ccc2C)no1`, the cytotoxicity at 10 µM came out at 1.68%.

Consider `Cc1sc(CNS(N)(=O)=O)nc1-c1ccc(Cl)cc1`, for which the cytotoxicity at 10 µM was -7.45%.

As for `CCOc1ccccc1Nc1nc2c(C)nn(C)c2c(=O)n1C`, the cytotoxicity at 10 µM was -7.53%.

For the molecule `O=C([C@H]1CC[C@@H]2[C@@H](CCN2C2CCCC2)O1)N1CCOCC1`, the cytotoxicity at 10 µM amounted to 11.5%.

With `COc1cc(OC)cc(N2CCC(NC(=O)c3ccc[nH]3)CC2)c1`, the cytotoxicity at 10 µM was -4.83%.

As for `Fc1cccc(Cl)c1Cn1ncnc1CSCCN1CCCC1`, the cytotoxicity at 10 µM is -0.454%.

As for `C[C@@H]1CN(C(=O)CCc2nncn2C)CC[C@@]1(O)C1CCC1`, the cytotoxicity at 10 µM was -6.65%.

As for `CC(C)[C@@H]1CN(C(=O)c2ccc3c(c2)CCCO3)C[C@H]1NS(C)(=O)=O`, the cytotoxicity at 10 µM was -6.53%.

For `CC(Cn1ccnc1)NC(=O)NCCc1cccs1` (stereo unspecified), the cytotoxicity at 10 µM was -3.16%.

As to `c1cncc(CN2CCc3ncnc(C4CCOC4)c3CC2)c1` (stereo unspecified), the cytotoxicity at 10 µM turned out to be 5.02%.

In the case of `CC(C)C(NC(=O)N1CCS(=O)(=O)CC1)c1ccccc1Cl` (stereo unspecified), the cytotoxicity at 10 µM was 13.3%.

As to `CCc1n[nH]c(C(=O)N2CCC3(CCCN(CCOC)C3=O)C2)c1C` (stereo unspecified), the cytotoxicity at 10 µM worked out at 6.38%.

Regarding `CCC(O)CN1CCN(C(=O)Cc2nc(-c3ccco3)oc2C)CC1` (stereo unspecified), the cytotoxicity at 10 µM was -2.94%.

In the case of `O=C(CNc1cc2c(cc1Br)OCCO2)NC1CCS(=O)(=O)C1` (stereo unspecified), the cytotoxicity at 10 µM was 6.43%.

As for `O=C(c1ncccn1)N1CCC2(CC1)COC(COc1ccccn1)C2` (stereo unspecified), the cytotoxicity at 10 µM was -1.96%.

For `O=C(c1ccc(Cl)s1)N1CCCn2nc(CN3CC[C@H](F)C3)cc2C1`, the cytotoxicity at 10 µM is -1.44%.

For the molecule `O=C(NCCC1CC1)NCc1cccc(-n2ccnc2)c1`, the cytotoxicity at 10 µM was 19.7%.

`CC(C)CNC(=O)c1ccc2c(c1)nc1n2CCN(Cc2ccco2)C1`: the cytotoxicity at 10 µM was -3.78%.

For `CC1CCc2n[nH]c(C(=O)NCCCc3ccccn3)c2C1` (stereo unspecified), the cytotoxicity at 10 µM is -24.3%.

Regarding `Clc1cccc(N2CCC(NCc3ncc[nH]3)C2)c1` (stereo unspecified), the cytotoxicity at 10 µM was 7.41%.

On to `CN(Cc1n[nH]c(=O)n1Cc1ccccc1F)S(C)(=O)=O`, for which the cytotoxicity at 10 µM is -4.98%.

For `Cc1nccc(C(=O)N2CCCC2c2noc(C(C)C)n2)n1` (stereo unspecified), the cytotoxicity at 10 µM was -16.4%.

As for `O=C(CCCOc1ccccc1F)NCCCC(=O)Nc1cn[nH]c1`, the cytotoxicity at 10 µM was -11.1%.

Consider `COc1cc(CN(C)Cc2cccnc2)c(SC)cc1OC`, for which the cytotoxicity at 10 µM was 2.3%.
